# Source: PubChem BioAssay (several laboratories)
# Shown are actives, neighbours in structure and some others; about 2.3% of the full set was active somewhere.
# TRPC4 inh – blocks the mouse TRPC4 cation channel; Q9QUQ5; AID 2247; B-score at 10 µM; 300,000 compounds, 0.39% hits; HEK293 TRPC4beta/mu-opioid, DAMGO-evoked Fluo4 calcium flux; active compounds read low;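 active = B-score over 3 SD under the library average, no early fluorescence shift, positive overall ratio signal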
# Target sequence (Q9QUQ5 whole entry, looked up): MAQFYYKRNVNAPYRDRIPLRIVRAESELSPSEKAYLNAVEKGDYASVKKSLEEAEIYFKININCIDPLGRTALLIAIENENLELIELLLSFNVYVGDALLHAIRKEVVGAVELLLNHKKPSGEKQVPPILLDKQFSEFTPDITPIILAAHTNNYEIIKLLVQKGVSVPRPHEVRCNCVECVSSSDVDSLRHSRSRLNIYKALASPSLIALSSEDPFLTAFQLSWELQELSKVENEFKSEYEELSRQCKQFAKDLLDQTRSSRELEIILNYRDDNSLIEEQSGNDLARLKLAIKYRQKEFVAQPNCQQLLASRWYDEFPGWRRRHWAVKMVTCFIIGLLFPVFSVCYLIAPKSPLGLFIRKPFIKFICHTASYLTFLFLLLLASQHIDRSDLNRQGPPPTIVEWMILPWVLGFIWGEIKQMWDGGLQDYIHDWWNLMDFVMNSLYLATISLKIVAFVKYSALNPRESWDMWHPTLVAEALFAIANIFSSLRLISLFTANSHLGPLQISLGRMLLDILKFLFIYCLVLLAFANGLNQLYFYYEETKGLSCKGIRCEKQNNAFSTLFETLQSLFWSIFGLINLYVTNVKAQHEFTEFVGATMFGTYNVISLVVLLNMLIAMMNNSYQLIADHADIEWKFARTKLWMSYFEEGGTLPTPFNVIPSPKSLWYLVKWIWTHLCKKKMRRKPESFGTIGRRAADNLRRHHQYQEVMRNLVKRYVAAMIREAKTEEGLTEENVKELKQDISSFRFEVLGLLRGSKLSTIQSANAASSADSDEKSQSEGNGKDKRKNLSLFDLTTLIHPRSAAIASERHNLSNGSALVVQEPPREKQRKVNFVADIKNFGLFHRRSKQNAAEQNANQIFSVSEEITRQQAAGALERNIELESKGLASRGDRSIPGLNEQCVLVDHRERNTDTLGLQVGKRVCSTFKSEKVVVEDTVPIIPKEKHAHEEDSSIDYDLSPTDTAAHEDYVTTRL
#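 Material: HEK293 cells with stable TRPC4beta plus mu-opioid receptor expression / Probe or stimulus: DAMGO in two steps, submaximal then maximal / Compound: single concentration per test compound / Technique: kinetic Fluo4 fluorescence imaging of calcium influx / Read-out: per-well B score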
# TRPC4 agonist – TRPC4 (mouse) channel activation. B-score at 10 µM. 310,000 compounds, 0.49% hits. Q9QUQ5. HEK293 TRPC4beta/mu-opioid, Fluo4 calcium fluorescence; active compounds read high;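 active = B-score above 5 SD of library B-scores, and initial fluorescence ratio not above library mean plus 5 SD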;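 also: positive B-score marks a calcium rise read as TRPC4 activation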
#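 Material: HEK293 stable line with TRPC4beta plus mu-opioid receptor; technique: Fluo4 calcium-sensitive dye fluorescence, kinetic, 1 Hz baseline; timing: Fluo4 dye loading 45 min at room temperature, 110 s recording; controls: assay buffer as low control, maximal DAMGO as high control; read-out: integrated baseline-normalised fluorescence ratio, converted to per-well B score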
# TRPC6 act – mouse TRPC6 channel activation; 310,000 compounds, 0.13% hits; HEK293-TRPC6 membrane potential dye fluorescence; active compounds read high; B-score at 10 µM; AID 2550;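 active = B-score of the integrated fluorescence ratio above library mean plus 3 SD, and starting fluorescence ratio within library mean plus 5 SD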;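 also: higher score means more depolarization so channel activation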
# CR mimetic SO – yeast age-related superoxide inhibition as caloric restriction mimetic. S. cerevisiae aged cells, superoxide DHE fluorescence; active compounds read low. superoxide response (% of plate mean), % at 10 µM. 330,000 compounds, 0.18% hits. AID 2690;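 active = superoxide response under a set limit, about three screen SD below normal, cut at about 65% in these data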;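 also: yeast aged for seven days with compound at 30 °C before DHE staining; 100% = average MFI of all compound-treated wells on the plate with controls excluded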
# TRPC4 PAM – allosterically enhances the mouse TRPC4 cation channel. Q9QUQ5. HEK293 TRPC4beta/mu-opioid, DAMGO EC20, Fluo-4 Ca2+ flux; active compounds read high. 310,000 compounds, 0.42% hits. AID 2227. B-score at 10 µM;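 active = B-score of calcium response area above 5 SD of library B-scores, with initial fluorescence ratio within 5 SD of library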;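 also: B-score of integrated fluorescence ratio over time as area under calcium response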
# TRPC6 inhibitor – inhibitors of mouse TRPC6 channel; B-score at 10 µM; Q61143; HEK293-TRPC6, membrane potential dye, ACh-evoked depolarization; active compounds read low; 310,000 compounds, 1.1% hits;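 active = B-score under library mean minus 3 SD, initial fluorescence not abnormally high, positive integrated signal ratio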;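 also: B-score derived from integrated fluorescence ratio over the kinetic read; more negative B-score means stronger inhibition of depolarization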
# TRPC4 spec 2 – second selectivity test of TRPC6 inhibitors: effect on mouse TRPC4; 920 compounds, 42% hits; AID 2776; HEK293 TRPC4/MOR, membrane potential dye fluorescence; channel activated by saturating DAMGO dose; inhibition, % at 10 µM; shares compounds with TRPC6 inhibitor;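 active = compounds whose fluorescence signal differed from control wells by over 3 SD, either direction, in both duplicate plates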
# TRPC4 spec – tests whether TRPC6 inhibitors also affect mouse TRPC4 | shares compounds with TRPC6 inhibitor | HEK293 TRPC4/mu-opioid, membrane potential fluorescence | activity change, negative = inhibition, % at 10 µM | 920 compounds, 61% hits | AID 2777;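 active = rise or fall in signal beyond 3 SD of buffer-only wells in both replicate plates, either sign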;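 also: integrated kinetic ratio of fluorescence range over baseline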
# HEK293 MPD ctr 2-1 – second check of TRPC6 inhibitor effects in parental HEK293 cells. signal change vs control, % at 10 µM. parental HEK293 membrane potential dye fluorescence; maximal acetylcholine challenge after compound addition. shares compounds with TRPC6 inhibitor. 920 compounds, 31% hits;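 active = membrane potential signal moving either way by over 3 SD of the maximum-effect control, in both duplicate plates, meaning non-specific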
# HEK293 MPD ctr-1 – checks TRPC6 inhibitor effects in parental HEK293 cells; parental HEK293 membrane potential dye fluorescence; membrane potential signal change, % at 10 µM; 920 compounds, 60% hits; shares compounds with TRPC6 inhibitor;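 active = membrane potential signal shifting up or down by more than 3 SD of buffer-only wells, on both duplicate plates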
# HEK293 MPD ctr-2 – counter-screen for TRPC6 modulators: effect in parental HEK293 cells; 2,400 compounds, 51% hits; AID 488924; membrane potential signal change, % at 10 µM; membrane potential dye fluorescence; shares compounds with TRPC6 inhibitor;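 active = membrane potential signal moves up or down beyond 5 SD from buffer-only wells, on both duplicate plates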
# HEK293 MPD ctr 2-2 – second check of TRPC6 modulator effects in parental HEK293 cells; shares compounds with TRPC6 inhibitor; membrane potential dye fluorescence; after compound, maximal acetylcholine stimulation; inhibition, % at 10 µM; 2,400 compounds, 14% hits; AID 488926;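 active = membrane potential signal drops by more than 5 SD from the mean control signal, in both duplicate plates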;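 also: plate controls were acetylcholine ECmax control wells for no effect and buffer only wells for full effect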
# TRPC4/MOR mod – selectivity of TRPC6 modulators against mouse TRPC4; shares compounds with TRPC6 inhibitor; HEK293 TRPC4/mu-opioid, membrane potential fluorescence; percent change from control (negative = decrease, positive = increase), % at 10 µM; 2,400 compounds, 69% hits;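 active = membrane potential signal moved up or down beyond 5 SD of buffer control wells, in both duplicate plates, actives on both sides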;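 also: plate controls were assay buffer wells for no effect and DAMGO maximal-effect wells for full effect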
# TRPC4/MOR inh 2 – mouse TRPC4 off-target activity of TRPC6 modulators, second screen | shares compounds with TRPC6 inhibitor | HEK293 TRPC4/mu-opioid, membrane potential dye fluorescence; stimulated with maximal-effect DAMGO | inhibition, % at 10 µM | 2,400 compounds, 55% hits | AID 488928;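 active = drop in membrane potential signal beyond 5 SD of the control wells in both duplicate plates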;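 also: TRPC4 counter screen for TRPC6 hits run under conditions tuned for TRPC6 not TRPC4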
# TRPC6 block conf – mouse TRPC6 inhibitor confirmation. 3,300 compounds, 43% hits. inhibition, % at 10 µM. shares compounds with TRPC6 inhibitor. HEK293-TRPC6, membrane potential dye, ACh-evoked depolarization;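 active = fluorescence ratio falls more than 5 SD below the full-stimulation control mean, in both duplicate runs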;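 also: integrated fluorescence ratio of peak minus minimum over baseline after agonist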
# TRPC6 act confirm – confirmation of mouse TRPC6 activators; 2,800 compounds, 11% hits; shares compounds with TRPC6 inhibitor; AID 488961; HEK293-TRPC6 membrane potential dye fluorescence, FDSS; activation, % at 10 µM;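 active = ratio signal rise beyond 5 SD above unstimulated control wells' mean, seen in both duplicate runs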;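 also: plate controls were buffer EC0 wells for no effect and acetylcholine ECmax response for full effect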
# * = called active by the depositor; i = inactive; x = no result given.
SMILES,TRPC4 inh,TRPC4 agonist,TRPC6 act,CR mimetic SO,TRPC4 PAM,TRPC6 inhibitor,HEK293 MPD ctr-2,HEK293 MPD ctr 2-2,TRPC4/MOR mod,TRPC4/MOR inh 2,TRPC6 block conf,TRPC6 act confirm,others
O=[N+]([O-])c1cc(F)c(N2CCCC2)cc1N1CCNCC1,i,i,i,95,i,-6.9*,x,x,x,x,i,i,TRPC4 spec 2=48%*;TRPC4 spec=-29%*;HEK293 MPD ctr 2-1=i;HEK293 MPD ctr-1=-399%*
O=C(Cc1ccccc1)NC(Oc1ccccc1Cl)C(Cl)(Cl)Cl (configuration not stated),i,i,i,101,i,i,x,x,x,x,x,x,
Cn1c(O)c(C=NCCN2CCOCC2)c(=O)[nH]c1=S,i,i,i,86,i,i,x,x,x,x,x,x,
CCOC(=O)C(O)(c1ccc(N(CC)C(=O)COc2ccccc2)cc1)C(F)(F)F (configuration not stated),i,i,i,107,i,-5*,i,i,i,i,i,i,
C[N+]12CCC(CC1)C(C(O)(c1ccccc1)c1cccs1)C2 (configuration not stated),i,i,i,106,i,-5.7*,i,i,i,i,55%*,i,
CCCCCCCCn1sccc1=O,x,x,x,86,x,x,x,x,x,x,x,x,
CC1CN(c2ccc([N+](=O)[O-])c3cccnc23)CC(C)N1 (configuration not stated),i,104*,i,130,i,-10*,-358%*,i,-60%*,64%*,58%*,i,
Cc1ccc(N2C(=O)NC(=O)/C(=C/c3ccc(OC(=O)c4cccs4)cc3)C2=O)cc1,i,i,i,107,i,i,x,x,x,x,x,x,
COc1ccc(C(=O)C2CCCN(Cc3cccc(C)n3)C2)c(OC)c1 (configuration not stated),i,i,i,103,i,-6.4*,i,i,9.5%*,i,i,x,
Cc1cccc(-c2nc3ccc(C(=O)N4CCC5(CC4)OCCO5)cc3nc2-c2cccc(C)c2)c1,i,i,13*,96,i,-7.3*,i,i,14%*,i,79%*,116%*,
O=C(C[N+]12CCC(CC1)C(CO)C2)c1ccc(Br)cc1 (configuration not stated),i,i,i,106,i,i,x,x,x,x,x,x,
COc1cccc(C(=O)N2CCC3(CC2)OCCO3)c1,i,i,i,88,i,i,x,x,x,x,x,x,
Cc1nonc1OCCNCCNc1ccc([N+](=O)[O-])c2cccnc12,i,i,i,88,i,-5.1*,-180%*,i,-38%*,75%*,48%*,i,
C[n+]1c2ccccc2nc2ccc(NCCO)cc21,i,i,i,103,i,-7.4*,-114%*,133%*,-36%*,50%*,66%*,i,
CCNC(=O)[C@H]1O[C@@H](n2cnc3c(N)ncnc32)[C@H](O)[C@@H]1O,i,49*,i,112,i,i,x,x,x,x,x,x,
CN1C(=O)/C(=C/c2ccc(N3CCCCCC3)o2)C(=O)NC1=S,i,i,19*,100,i,i,472%*,i,50%*,i,i,93%*,
CCCCn1c(=O)c(C(=O)NCc2ccccc2Cl)c(O)c2ccccc21,i,i,i,96,i,i,x,x,x,x,x,x,
Cc1ccc2c(c1)N(C(C)C(=O)N1CCC3(CC1)OCCO3)C(=O)CO2 (configuration not stated),i,i,i,102,i,i,x,x,x,x,x,x,
CCNCCNc1ccc([N+](=O)[O-])c2cccnc12,i,i,i,121,18*,-5.9*,-288%*,i,-40%*,54%*,72%*,i,
CCC(=NC1CCN(Cc2ccccc2)CC1)c1c(O)[nH]c(=O)[nH]c1=O,i,i,i,101,10*,i,x,x,x,x,x,x,
CN1CCN(c2ccc([N+](=O)[O-])c(N/N=C3\CN4CCC3CC4)c2)CC1,i,i,i,93,i,-12*,-230%*,70%*,-48%*,82%*,76%*,i,
CC[N+](C)(CC)CCCOC(=O)C(O)(c1ccccc1)C1CCCCC1 (configuration not stated),i,i,i,88,i,-8.1*,x,x,x,x,i,i,TRPC4 spec 2=i;TRPC4 spec=i;HEK293 MPD ctr 2-1=i;HEK293 MPD ctr-1=i
O=C(c1cc(-c2cccnc2)nc2ccc(Cl)cc12)N1CCC2(CC1)OCCO2,i,i,i,106,i,i,x,x,x,x,x,x,
